Shown are actives, neighbours in structure and some others; about 6.1% of the full set was active somewhere.
Measles CPE – protection of cells from measles virus. Measles virus-infected cells, CPE protection, absorbance. AID 841. hit rate 1.5% among 140,000. protection (pct of control), % at 4 µM; in the data active = protection mostly above about 24%, no sharp cut-off; inactive = mostly below about 26%
BB579 growth dn – chemicals that inhibit yeast BB579 growth in restrictive medium (lifespan-shortening candidates) | S. cerevisiae BB579 growth, OD615, 48 h | inhibition, % at 10 µM | AID 804 | hit rate 0.51% among 140,000;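 active = inhibition above a set limit, 3 SD over the mean compound inhibition, cut at about 44% in these data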
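Assay system: S. cerevisiae DeaD strain BB579 yeast. Medium: CSMM-D restrictive synthetic medium containing dextrose (glucose). Times: 4 h cell preincubation, 48 h compound exposure, 30 °C humidified. Signal: OD615 turbidity measurement. Benchmarks: positive control amphotericin B 10 µg/mL.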
RAM inhibit – inhibitors of the yeast RAM network; S. cerevisiae dse1pr::URA3 reporter, 5-FOA growth OD615, 2 d; analog-sensitive cbk1-as2 kinase mutant strain; inhibition, % at 50 µM; hit rate 1.8% among 190,000; AID 868;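 active = inhibition above a set limit, 3 SD over mean compound inhibition, cut at about 8.4% in these data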;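 also: 0% = DMSO-only wells with no growth and 100% = 10 µM 1-NA-PP1 full growth; inhibition rescues growth on 5-FOA so higher OD means more RAM inhibition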
hDAT+cocaine – changed human dopamine transporter uptake under cocaine IC80; Q01959; LLC-PK1 hDAT cells, [14C]-dopamine uptake with cocaine IC80; actives deviate in either direction; B-score at 10 µM; hit rate 1.3% among 110,000;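 active = Z score or B-score, a plate-position-corrected score, falls beyond the plate's 99.7% confidence bounds, in either direction; inactive = both scores lie inside the 99.7% bounds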;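 also: scored against the spread of the other compound wells on the same plate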
Target sequence (Q01959 whole entry, looked up): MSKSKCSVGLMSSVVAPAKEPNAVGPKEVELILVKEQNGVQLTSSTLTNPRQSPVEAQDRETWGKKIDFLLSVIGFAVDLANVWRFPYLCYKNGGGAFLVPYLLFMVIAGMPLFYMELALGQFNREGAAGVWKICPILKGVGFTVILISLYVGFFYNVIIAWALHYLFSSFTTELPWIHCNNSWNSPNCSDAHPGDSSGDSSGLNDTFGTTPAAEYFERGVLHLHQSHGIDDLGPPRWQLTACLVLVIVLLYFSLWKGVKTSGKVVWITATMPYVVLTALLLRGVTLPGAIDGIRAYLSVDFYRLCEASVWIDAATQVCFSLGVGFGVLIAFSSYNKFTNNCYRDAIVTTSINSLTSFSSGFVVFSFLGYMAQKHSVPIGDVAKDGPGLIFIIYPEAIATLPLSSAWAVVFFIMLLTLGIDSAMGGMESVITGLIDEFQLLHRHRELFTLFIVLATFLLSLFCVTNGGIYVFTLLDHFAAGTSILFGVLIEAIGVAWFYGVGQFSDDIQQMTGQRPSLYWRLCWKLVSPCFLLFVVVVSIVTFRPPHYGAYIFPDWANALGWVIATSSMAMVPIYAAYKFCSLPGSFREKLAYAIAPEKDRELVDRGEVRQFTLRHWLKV
Yeast lifespan up – extends the lifespan of yeast. S. cerevisiae growth with nicotinamide, OD615; deaD strain in restrictive glucose medium. inhibition of the nicotinamide effect, % at 10 µM. hit rate 0.68% among 130,000. AID 775;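 active = inhibition above a set limit, placed 3 SD over the median of all compounds, cut at about 26% in these data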;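 also: 0% = nicotinamide-treated wells and 100% = cells grown without nicotinamide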
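assay system = DeaD-strain S. cerevisiae | buffer or medium = restrictive glucose medium | reagent = 1.5 mM nicotinamide | compound = 10 µM single point, 0.25% DMSO | incubation = 48 h compound exposure at 30 °C, humidified | signal = OD615 measurement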
WT yeast gro inh – growth inhibition of WT yeast, mitochondrial fusion screen. mitochondrial fusion phenotypic screen, WT strain. inhibition, % at 10 µM. hit rate 2.1% among 190,000; in the data active = inhibition above about 58%; tested in S. cerevisiae
Numbers without * were called inactive; / = no result given.

SMILES	Measles CPE	BB579 growth dn	RAM inhibit	hDAT+cocaine	Yeast lifespan up	WT yeast gro inh
CC(=O)/C=C1/SC(CC(=O)O)C(=O)N1c1ccccc1 (stereo unspecified)	19	-21	1	-1.5	/	-18
CN(C)S(=O)(=O)N1CCN(c2ccc([N+](=O)[O-])c(NC3CC3)c2)CC1	/	/	8.6*	/	/	-10
Cc1ccc(N2C(=N)/C(=C3/Nc4ccccc4S3)C(c3ccccc3)C2=O)cc1 (stereo unspecified)	14	-30	5	/	4	83*
COc1ccc(N=Nc2nc3cc(Br)c(Br)cc3n2C)c(OC)c1	18	-15	1	/	-3	61*
CCOC(=O)/C(=N\Nc1ccccc1)S(=O)(=O)c1ccccc1	24	-28	0	-2	1	6
Cc1[nH]nc(N=Cc2c(O)n(C)c(=O)n(C)c2=O)c1-c1ccccc1	/	/	/	0.26	/	/
O=c1c(-c2nc3ccccc3s2)cccn1Cc1ccc(Cl)cc1	36	-13	3	0.44	-10	5
COC(=O)c1ccc([C@H]2C=C(C(=O)O)O[C@@H](OCc3ccc(CO)cc3)C2)cc1	/	/	/	-0.16	/	/
Cc1ccc(NC(=S)N(CCN2CCCCC2)Cc2ccco2)cc1Cl	/	/	1	/	/	12
CC(NC(=O)Nc1nnc(C(F)(F)F)s1)(C(F)(F)F)C(F)(F)F	3	-18	1	-0.039	-8	70*
COc1ccccc1/C=C\C=N\n1c(-c2ccc(Cl)cc2Cl)n[nH]c1=S	8	-16	3	/	0	65*
COc1cc(OC)nc(Oc2ccccc2C(=O)Oc2ccc(F)cc2Cl)n1	17	-97	8	-0.15	8	69*
O=C(Nc1nccs1)C1CCCN1S(=O)(=O)c1ccc(F)cc1 (stereo unspecified)	5	-22	1	0.6	7	3
O=C(N/N=C/c1ccc([N+](=O)[O-])s1)c1ccccc1Br	7	-38	3	-0.76	-10	7
Cc1ccc(C(=O)Nc2ccccc2Oc2ccccc2)cc1[N+](=O)[O-]	6	-91	11*	-0.0077	-9	61*
O=C(N=c1ccn(-c2nc3ccccc3nc2NS(=O)(=O)c2ccccc2)cc1)c1cccs1	3	-47	8.5*	/	5	-14
CCOC(=O)c1cccc(NC(=O)C2CCCN(S(=O)(=O)c3c(C)nn(C)c3C)C2)c1 (stereo unspecified)	2	28	2	3*	-6	1
CC1(C)CC(=O)c2c(O)cc(OCc3ccc(Br)cc3)cc2O1	31	-45	8.7*	0.037	-3	32
CCN(c1ccccc1)S(=O)(=O)c1ccc(C(=O)OC(C)C(=O)NCCC2=CCCCC2)cc1 (stereo unspecified)	5	-12	9.0*	/	3	1
Cc1sc2ncnc(NCC3COc4ccccc4O3)c2c1C (stereo unspecified)	6	17	-2	/	1	6
Cc1nc(NC(=O)c2ccc(Cl)cc2)sc1-c1csc(Nc2cccc(F)c2)n1	0	-39	7	1.7	-19	23
CCOC(=O)c1sc2nc(N3CCOCC3)c3c(c2c1N)CCCC3	42	-47	5	0.34	-15	-8
CC12CCC(C(=O)Nc3nc4ccc(Br)cc4s3)(OC1=O)C2(C)C (stereo unspecified)	/	/	0	/	/	66*
O=S(=O)(Nc1ccc(-c2nc3ccccc3o2)cc1)c1ccccc1	9	46*	5	0.39	-7	49
Cc1ccc(C)c2c1cc(C)c1nnc(SCC(=O)c3cccs3)n12	11	-15	11*	/	-3	-36
SMILES	Measles CPE	BB579 growth dn	RAM inhibit	hDAT+cocaine	Yeast lifespan up	WT yeast gro inh
O=C(N/N=C/c1ccc(Cl)cc1)c1cc(-c2cccnc2)nc2ccccc12	/	/	-1	/	/	8
Oc1c(Br)cc(Br)cc1C=Nc1ccc2c(c1)OCO2	6	97*	-1	/	9	16
O=C(NCCCn1ccnc1)c1ccc(S(=O)(=O)N2CCOCC2)cc1	/	/	2	/	/	-4
CCCCNC(=S)N/N=C/C1=CCC2CC1C2(C)C (stereo unspecified)	10	-7	8.6*	/	0	70*
COc1ccc(C2c3sc(=O)[nH]c3SC3C4CCC(C4)C23)cc1 (stereo unspecified)	38	-88	1	0.31	-6	65*
CCCCOc1ccc(C(=S)N2CCC(C(N)=O)CC2)cc1	/	/	2	/	/	-27
CCC(C(=O)Nc1ccc(OC)c(Cl)c1)c1ccccc1 (stereo unspecified)	12	-1	1	/	-4	59*
Cc1[nH]c2ccccc2c1/C=N/NS(=O)(=O)c1ccccc1	/	/	0	/	/	0
O=C(COc1ccc(Cl)cc1[N+](=O)[O-])N1CCCCCC1	/	/	2	/	/	-13
C=CCSc1nc2c(c(C3CC=CCC3)c1C#N)CCC2 (stereo unspecified)	18	-41	3	-0.67	/	61*
CCc1ccccc1NC(=O)c1ccc(CN2CCC(Cc3ccccc3)CC2)cc1	5	-29	1	-6.9*	-1	23
CN(C)S(=O)(=O)c1ccc(N2CCCC2)c(C(=O)NCC2CCCCC2)c1	/	/	0	/	/	2
O=P(CO)(Cc1ccccc1)Cc1ccccc1	14	-23	0	0.0096	55*	-3
O=C(COC(=O)c1ccncc1)Nc1ccccc1	/	/	2	/	/	9
Cc1ccc(C)c(NC(=S)c2ccccn2)c1	13	20	0	1.1	-30	64
CC1CCc2nc(N)c(C#N)c(-c3cccnc3)c2C1 (stereo unspecified)	76*	-6	-1	-0.22	-3	-11
CCOc1ccccc1NC(=O)NC(=O)N(C)S(=O)(=O)c1ccc(C)cc1	/	/	2	/	/	62*
CC(C)[C@H](NC(=O)Nc1cccc(C(F)(F)F)c1)C(=O)O	27*	-19	1	-0.0094	17	0
COc1ccc(C2OC(=O)CC2C(=O)NCc2ccc(Cl)cc2)cc1OC (stereo unspecified)	/	/	0	/	/	2
CCCC[C@@H]1CCCO[C@@](C(=O)NCc2ccccn2)(C(F)(F)F)C1	/	/	/	3.1*	/	/
Cc1ccc([N+](=O)[O-])cc1NC(=O)c1ccccc1	/	/	1	/	/	-4
CCOC(=O)c1c(N/N=C/c2ccncc2)n[nH]c1C	5	-27	1	/	3	-7
CC(C)NS(=O)(=O)c1ccc(NC(=O)CCc2ccccc2)cc1	11	-2	0	-0.51	-12	0
CC(C)Oc1ccccc1/C=N/Nc1ccccc1[N+](=O)[O-]	0	-39	8.5*	/	-2	20
O=S1(=O)C=C(Sc2nc3ccccc3s2)c2ccccc21	2	-11	2	-0.63	69*	16

Screens (PubChem BioAssay)
